Screens (PubChem)
Hits are enriched below; roughly 3.3% of the tested compounds scored in any of these assays.
E-sel inducer – E-selectin induction on HUVECs; 260,000 tested, 0.37% active; HUVEC E-selectin immunofluorescence imaging; normalized: neutral wells 0, TNF-alpha wells 100; activation, % at 7.58 µM;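 active = mean E-selectin-positive cell signal at least 10% of the positive control, reached in at least 60% of replicates, without over 20% cell loss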
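material = human umbilical vein endothelial cells (HUVEC), E-selectin induction | quantity = 3,000 cells/well | medium = EGM-2 growth medium on 0.1% gelatin-coated wells | technique = immunofluorescence imaging | read-out basis = % PE-positive cells | control set = TNF-alpha positive control, DMSO neutral control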
DENV2 CPE rescue – inhibitors of DENV2 cytopathic effect. DENV2-infected cells, cytopathic effect rescue, plate reader. CPE inhibition, % at 9.99 µM. 350,000 tested, 1.7% active. AID 651640; in the data active = CPE inhibition above about 20%, passing the limit was not always enough; tested in BHK-21 cells;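 also: 0% = median of neutral control wells and 100% = median of positive control wells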
PglD DTNB – blocks C. jejuni PglD acetyltransferase activity. purified PglD enzyme, DTNB colorimetric CoA detection. inhibition, % at 12.5 µM. 360,000 tested, 0.098% active; in the data active = inhibition above about 16%, passing the limit was not always enough
FGF22 binding – shifts melting point of recombinant human FGF22; Q9HCT0; recombinant FGF22 thermal shift, SYPRO orange fluorescence; percent of sucrose octasulfate shift, DMSO zero; activity (Tm shift, normalised), % at 9.99 µM; 340,000 tested, 1.5% active;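 active = mean Tm shift, scaled 0 neutral to 100 positive control, at about 1.3% or above, every replicate too, limit read from the data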
Target sequence (Q9HCT0 whole entry, looked up): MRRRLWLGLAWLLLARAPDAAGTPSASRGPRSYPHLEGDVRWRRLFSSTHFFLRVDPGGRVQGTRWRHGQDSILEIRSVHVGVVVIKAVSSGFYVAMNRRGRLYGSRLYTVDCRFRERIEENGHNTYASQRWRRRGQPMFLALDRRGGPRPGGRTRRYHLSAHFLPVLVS
Statin myotox sup – suppressors of simvastatin-induced myotoxicity in C2C12 myotubes. rescue of ATP level, % at 7.49 µM. ATP luminescence, 48 h; scaled: DMSO 0, geranylgeraniol control 100. 330,000 tested, 0.78% active;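 active = mean ATP rescue above about 67%, or every replicate alone reaching that limit, limit read from the data, passing the limit was not always enough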;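 also: myotubes were challenged with 10 µM simvastatin during compound exposure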
Xi reactivation – reactivates the inactive X chromosome in mouse fibroblasts | XiGFP mouse fibroblasts, % GFP-positive cells imaging, 3 d; cells co-treated with 5-aza-dC sensitizer; scaled so ellipticine positive control = 100% | 360,000 tested, 0.055% active | activation, % at 7.58 µM;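 active = mean normalized replicate activation at least 10% and every replicate at or above 10%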;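 also: 0% = median of on-plate neutral control wells and 100% = ellipticine 6 µM median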
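System: 68-5-11 XiGFP fibroblast line | Buffer or medium: DMEM containing 5-aza-dC | Compound: Single point | Times: Compounds 3 days, fix/stain 15 min at room temperature | Benchmarks: Positive control ellipticine, 6 µM final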
Numbers without * were called inactive; ! = not active in a repeat.

CN(C(=O)COc1cc(=O)n(C)c2ccccc12)c1ccc(Cl)cc1 was read as E-sel inducer 0, DENV2 CPE rescue 8, PglD DTNB -2, FGF22 binding 0, Statin myotox sup -1 and Xi reactivation 0.
C/C=C/c1ccc([C@H]2[C@@H](CO)N3CCCCN(C)C[C@H]23)cc1 was read as E-sel inducer 0, DENV2 CPE rescue 54*, PglD DTNB 3, FGF22 binding 0, Statin myotox sup 7 and Xi reactivation 0.
For O=C(NCCc1ccccc1)c1cc(=O)[nH]c2ccccc12 the results were DENV2 CPE rescue 5, PglD DTNB 1, FGF22 binding 43*, Statin myotox sup 6 and Xi reactivation 0.
C[C@H]1CN([C@@H](C)CO)S(=O)(=O)c2ccc(/C=C/c3ccccc3)cc2O[C@H]1CN(C)C(=O)Nc1cc(F)ccc1F was read as E-sel inducer 1, DENV2 CPE rescue 2, PglD DTNB 0, FGF22 binding 1.8*, Statin myotox sup -34 and Xi reactivation -1.
For C[C@@H]1CCCCO[C@H](CN(C)C(=O)Nc2ccc3c(c2)OCO3)[C@H](C)CN([C@H](C)CO)C(=O)c2cc(NS(=O)(=O)c3ccccc3)ccc2O1 the results were E-sel inducer 0, DENV2 CPE rescue inconclusive, PglD DTNB -4, FGF22 binding 0 and Xi reactivation 0.
`C[C@H](CO)N1C[C@H](C)[C@@H](CN(C)C(=O)CCCN(C)C)OCCCC[C@H](C)Oc2ccc(NC(=O)Nc3ccc(C(F)(F)F)cc3)cc2C1=O` gave E-sel inducer 0, DENV2 CPE rescue 2, PglD DTNB 1, FGF22 binding 0, Statin myotox sup 90* and Xi reactivation 0.
`COCCN1C(=O)CN(S(C)(=O)=O)CC1(C)C(=O)Nc1ccc2c(c1)OCCO2` (stereo not given) gave E-sel inducer 0, DENV2 CPE rescue 33*, FGF22 binding 0 and Xi reactivation 0.
For Cc1cc(C(=O)Nc2cccc3c2O[C@H](CN(C)C)[C@@H](C)CN([C@H](C)CO)C3=O)n(C)n1 the results were E-sel inducer 0, DENV2 CPE rescue -5, PglD DTNB 0, FGF22 binding 0, Statin myotox sup 6 and Xi reactivation 0.
Cc1ccc(C)c(/C(O)=C2\C(=O)C(=O)N(CCCn3ccnc3)C2c2ccncc2)c1 (stereo not given) was read as PglD DTNB 3 and Statin myotox sup 84*.
`COCC(=O)N1C[C@H]2[C@@H](c3ccccc31)[C@H](CO)N2C(=O)C1CCOCC1` gave E-sel inducer 1, DENV2 CPE rescue inconclusive, PglD DTNB 0, FGF22 binding -1, Statin myotox sup -8 and Xi reactivation 0.
Screening O=C1N(Cc2ccccc2F)c2ccccc2C12OCCCO2 returned PglD DTNB -8 and Statin myotox sup 120*.
`O=C(C[C@@H]1CC[C@H]2NC[C@H](O)COC[C@@H]2O1)NCCN1CCCC1` gave E-sel inducer 0, DENV2 CPE rescue 1 and Xi reactivation 0.
COc1cc(C)nc(N2CCC(C(N)=O)CC2)n1 was read as PglD DTNB 2 and Statin myotox sup -9.
`C[C@@H]1CCCCO[C@@H](CN(C)Cc2ccncc2)[C@@H](C)CN([C@@H](C)CO)C(=O)c2cc(NS(=O)(=O)c3cn(C)cn3)ccc2O1` gave E-sel inducer 0, DENV2 CPE rescue 1, PglD DTNB 0, FGF22 binding 0 and Xi reactivation 0.
Screening CS(=O)(=O)N1CCN(c2ccccc2[N+](=O)[O-])CC1 returned DENV2 CPE rescue -2, FGF22 binding 43*, Statin myotox sup -1 and Xi reactivation 0.
Screening O=C(Nc1ccccc1)N(CCCN1CCOCC1)Cc1cccs1 returned E-sel inducer 0, DENV2 CPE rescue -1, PglD DTNB 5, FGF22 binding 0, Statin myotox sup -6 and Xi reactivation 0.
For C[C@@H]1CCCCO[C@H](CN(C)C(=O)Nc2ccccc2)[C@@H](C)CN([C@H](C)CO)C(=O)c2cc(NS(C)(=O)=O)ccc2O1 the results were E-sel inducer 0, DENV2 CPE rescue -12, PglD DTNB 1, FGF22 binding 0 and Xi reactivation 0.
`COc1ccc(S(=O)(=O)N[C@@H]2C=C[C@@H](CC(=O)N3CCN(c4ccccc4)CC3)O[C@H]2CO)cc1` gave E-sel inducer 0, PglD DTNB -2, FGF22 binding 0, Statin myotox sup 1 and Xi reactivation 0.
CCOc1ccc(OCCCN(C)C)cc1 was read as E-sel inducer 0.
`C[C@H]1CN([C@@H](C)CO)S(=O)(=O)c2ccc(-c3ccccc3F)cc2O[C@H]1CN(C)Cc1ccncc1` gave E-sel inducer 0, DENV2 CPE rescue 21*, PglD DTNB 0, FGF22 binding 0, Statin myotox sup -28 and Xi reactivation 0.
Cn1cnc(S(=O)(=O)N2CC[C@@H]3[C@@H](CO)Nc4ccc(-c5ccc(F)cc5)cc4[C@@H]32)c1 was read as E-sel inducer 0, DENV2 CPE rescue 20, PglD DTNB -2, FGF22 binding 1, Statin myotox sup 9 and Xi reactivation 0.
For CC(NC(=O)c1ccccc1)C(=O)OCn1nnc2ccccc2c1=O (stereo not given) the results were DENV2 CPE rescue 33*, PglD DTNB 0, FGF22 binding 0, Statin myotox sup -1 and Xi reactivation 0.
For C[C@@H]1CN([C@@H](C)CO)C(=O)c2cccc(NC(=O)c3ccc(-c4nccs4)cc3)c2O[C@H]1CN(C)Cc1ccc2c(c1)OCO2 the results were E-sel inducer -1, DENV2 CPE rescue -6, PglD DTNB 6, FGF22 binding 0, Statin myotox sup 54 and Xi reactivation 0.
